Experimental findings from ChEMBL document CHEMBL3612019, “Revisiting 1,3,4-Oxadiazol-2-ones: Utilization in the Development of ABHD6 Inhibitors” (Bioorg Med Chem, 2015) are described below.

The target in assay [1] is T1, Monoglyceride lipase (Homo sapiens) (UniProt Q99685).
T1 sequence (whole entry): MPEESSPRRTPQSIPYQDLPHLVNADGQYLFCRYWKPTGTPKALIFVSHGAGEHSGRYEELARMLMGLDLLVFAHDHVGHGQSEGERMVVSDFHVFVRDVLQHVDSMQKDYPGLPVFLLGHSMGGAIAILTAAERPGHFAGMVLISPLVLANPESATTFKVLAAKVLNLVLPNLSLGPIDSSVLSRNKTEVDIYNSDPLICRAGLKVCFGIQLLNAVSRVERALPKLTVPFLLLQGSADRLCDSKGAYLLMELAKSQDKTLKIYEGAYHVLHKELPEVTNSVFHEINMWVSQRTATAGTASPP
The assay is described as follows: Inhibition of human MAGL expressed in HEK293 cells at 10 uM pre-incubated for 10 mins before 2-AG substrate addition by HPLC method. In kind it is cell-based. In short, it runs like this: (§1)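 Lysates of hMAGL-overexpressing HEK293 cells in 50 mM Tris–HCl pH 7.4 with 1 mM EDTA. After a 10 min preincubation with inhibitor or DMSO, 2-AG was added (final 50 µM) and incubated 10 min at 37 °C. The reaction was stopped and samples centrifuged. Arachidonic acid formation and 2-AG depletion were measured by HPLC. Replicates as for the FAAH assay.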

Assay [2] addresses T1, Monoglyceride lipase (Homo sapiens). Kind of assay: Inhibition of human MAGL expressed in HEK293 cells at 20 uM pre-incubated for 10 mins before 2-AG substrate addition by HPLC method. The format is cell-based. In short, it runs like this:
as §1

For assay [3], the target named is T2, Fatty-acid amide hydrolase 1 (Mus musculus) (UniProt O08914).
T2 sequence (whole entry): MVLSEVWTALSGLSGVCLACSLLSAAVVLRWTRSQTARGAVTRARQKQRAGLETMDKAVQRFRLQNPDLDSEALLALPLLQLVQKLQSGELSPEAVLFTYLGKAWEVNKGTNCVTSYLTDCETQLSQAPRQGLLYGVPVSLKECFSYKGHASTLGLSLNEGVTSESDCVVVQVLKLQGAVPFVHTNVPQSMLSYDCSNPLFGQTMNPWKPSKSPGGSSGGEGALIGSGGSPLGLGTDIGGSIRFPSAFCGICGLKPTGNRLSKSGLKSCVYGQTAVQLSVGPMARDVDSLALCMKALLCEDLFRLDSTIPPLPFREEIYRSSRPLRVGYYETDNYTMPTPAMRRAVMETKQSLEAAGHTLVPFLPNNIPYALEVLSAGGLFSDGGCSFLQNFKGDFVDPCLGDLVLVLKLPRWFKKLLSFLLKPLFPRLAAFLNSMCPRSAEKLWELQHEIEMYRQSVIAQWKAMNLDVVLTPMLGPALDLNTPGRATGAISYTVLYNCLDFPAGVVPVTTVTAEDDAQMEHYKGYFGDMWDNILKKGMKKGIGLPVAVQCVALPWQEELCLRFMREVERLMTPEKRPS
The assay is described as follows: Inhibition of FAAH in mouse whole brain membranes at 32.5 uM incubated for 1 hr by TAMRA-FP probe based competitive activity-based protein profiling assay. In kind it is cell membranes. The following applies: Membrane. In short, it runs like this: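 Competitive ABPP on mouse brain membranes (100 µg) treated 1 h with DMSO or inhibitor. TAMRA-FP labelling then ran 1 h at RT (final probe 2 µM). Reaction was quenched with gel loading buffer and proteins resolved by 10% SDS–PAGE for fluorescent band read-out. WWL70 located the ABHD6 band. Gels are representative of two experiments.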

Assay [4] deals with Cannabinoid receptor 2 (Homo sapiens) (UniProt P34972). Kind of assay: Agonist activity at human CB2R expressed in CHO cell membranes at 10 uM by [35S]GTPgammaS binding assay. In kind it is functional. For orientation: GTPγS resists hydrolysis and so accumulates on activated G proteins.
The target of assay [5] is Cannabinoid receptor 1 (Rattus norvegicus) (UniProt P20272). The assay is described as follows: Antagonist activity at CB1R in rat cerebellar membranes assessed as inhibition of HU210-induced response at 10 uM by [35S]GTPgammaS binding assay. In kind it is functional, cell membranes. The conditions noted are these: Cerebellum, Membrane. Put shortly: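 Rat cerebellar membranes, [35S]GTPγS binding. Agonist activity is read as % of basal binding. Antagonist activity is read as % of the HU210-evoked response. Compound tested at 10 µM. Values are mean (range), n = 2.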

In assay [6] the target is T3, Monoacylglycerol lipase ABHD6 (Homo sapiens, UniProt Q9BV23).
T3 sequence (Q9BV23 whole entry): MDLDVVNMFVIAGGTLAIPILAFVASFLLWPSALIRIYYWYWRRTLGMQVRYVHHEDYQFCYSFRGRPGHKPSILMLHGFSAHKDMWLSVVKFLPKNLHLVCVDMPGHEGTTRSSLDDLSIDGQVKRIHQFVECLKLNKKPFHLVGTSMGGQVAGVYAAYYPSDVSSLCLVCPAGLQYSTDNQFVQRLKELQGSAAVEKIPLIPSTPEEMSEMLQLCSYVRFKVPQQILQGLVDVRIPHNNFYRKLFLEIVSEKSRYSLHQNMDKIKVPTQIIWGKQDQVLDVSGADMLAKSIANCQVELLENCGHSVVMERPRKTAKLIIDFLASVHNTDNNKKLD
Kind of assay: Inhibition of human ABHD6 expressed in HEK293 cells at 1 uM pre-incubated for 10 mins before 2-AG substrate addition followed by rapid 40 fold compound dilution measured after 10 mins by HPLC method. The format is cell-based.

In assay [7] the target is T3, Monoacylglycerol lipase ABHD6. The assay is described as follows: Inhibition of human ABHD6 expressed in HEK293 cells at 1 uM pre-incubated for 10 mins before 2-AG substrate addition followed by rapid 40 fold compound dilution measured after 60 mins by HPLC method. The format is cell-based.
Assay [8] addresses T4, Monoacylglycerol lipase ABHD6 (Homo sapiens) (UniProt Q9BV23).
T4 sequence (whole entry): T3 sequence (Q9BV23 whole entry)
The conditions noted are these: HEK293, 1 uM.

The target in assay [9] is T5, Monoglyceride lipase (Homo sapiens, UniProt Q99685).
T5 sequence (Q99685 whole entry): T1 sequence (whole entry)
Kind of assay: Inhibition of human MAGL expressed in HEK293 cells pre-incubated for 10 mins before 2-AG substrate addition by HPLC method. In kind it is cell-based. The conditions noted are these: read-out: IC50. Put shortly:
as §1

Activity calls are given as the source filed them. The rule behind the calls is not given here.

Chain of Cannabinoid receptor 2 (Homo sapiens) (P34972 whole entry): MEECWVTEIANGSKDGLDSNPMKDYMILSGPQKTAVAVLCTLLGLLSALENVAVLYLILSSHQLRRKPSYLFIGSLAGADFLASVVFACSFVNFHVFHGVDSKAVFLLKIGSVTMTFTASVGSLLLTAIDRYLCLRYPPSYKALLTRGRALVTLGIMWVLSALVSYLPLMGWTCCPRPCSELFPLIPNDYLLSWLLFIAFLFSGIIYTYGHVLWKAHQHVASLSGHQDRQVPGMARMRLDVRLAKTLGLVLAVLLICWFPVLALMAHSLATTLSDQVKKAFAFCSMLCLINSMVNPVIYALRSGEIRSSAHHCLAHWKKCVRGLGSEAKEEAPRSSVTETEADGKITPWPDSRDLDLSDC
Chain of Cannabinoid receptor 1 (Rattus norvegicus) (P20272 whole entry): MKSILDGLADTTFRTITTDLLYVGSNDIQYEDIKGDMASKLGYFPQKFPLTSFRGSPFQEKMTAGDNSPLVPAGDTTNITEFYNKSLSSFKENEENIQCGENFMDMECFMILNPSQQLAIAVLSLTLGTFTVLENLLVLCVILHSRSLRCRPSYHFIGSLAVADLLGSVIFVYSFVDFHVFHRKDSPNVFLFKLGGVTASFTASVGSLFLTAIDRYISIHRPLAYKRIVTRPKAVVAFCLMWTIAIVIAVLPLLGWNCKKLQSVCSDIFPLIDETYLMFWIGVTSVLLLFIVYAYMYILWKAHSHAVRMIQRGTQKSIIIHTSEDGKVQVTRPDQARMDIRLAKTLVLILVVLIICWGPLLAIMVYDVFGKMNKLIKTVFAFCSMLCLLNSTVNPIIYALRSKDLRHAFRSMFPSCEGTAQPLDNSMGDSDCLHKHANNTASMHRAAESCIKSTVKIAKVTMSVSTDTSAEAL

As usually defined, the inhibition is the relative decrease from the control value, in per cent. One may read the IC50 as the concentration that gives 50% inhibition. `COc1nn(Cc2cccc(N)c2)c(=O)o1`: the results for the inhibition in assay [1] and in assay [2] were 21% and 33%, respectively. Moreover, the inhibition entry in assay [3] and in assay [8] was “Active” each time. Besides, in assay [4], the Activity was 107%. For the same compound, the % of HU210 response in assay [5] came out at 104%. For the same compound, the IC50 was 4.07 µM in assay [6] and 3.63 µM in assay [7].

As for `Nc1cccc(Cn2nc(Oc3ccccc3)oc2=O)c1`, the IC50 in assay [9] stood at 7.94 µM.
